Blank lines part the entries; values can stand above or below the compound they belong to.
Legend:
[1] = test system: Canis familiaris; experiment: Compound administered intravenously was evaluated for salidiuretic activity measured as sodium ion excretion in Dog; Value ranges from 800-899; assay type: ADME, organism-based, Canis lupus familiaris, Urine; settings: in vivo, iv
Method in brief: (§1)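 Conditioned female mongrel dogs, postabsorptive, water-loaded (500 mL po) 1 h before sodium pentobarbital anesthesia (30 mg/kg iv). Bladder catheter; creatinine 4 g sc; phosphate–mannitol buffer pH 7.4 infused (3.0 mL/min) throughout. […] Urine Na+ measured; response scored 0–6.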

[2] = test system: Canis familiaris; experiment: Oral diuretic activity was evaluated by measuring Na+ excretion in dog at 10 mg/kg after […] ( 0-6 hr); assay type: ADME, organism-based, Canis lupus familiaris, Urine; design: dose 10 mg/kg; settings: in vivo
Method in brief: (§2)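 Dogs; spontaneous urine was pooled with bladder urine drained by catheter at the end of 6 h. Urine volume was measured, and aliquots were assayed for Na+, K+ and Cl− by standard methods. Values are geometric means, expressed as mequiv over 0–6 h.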

[3] = test system: Canis familiaris; experiment: Oral diuretic activity was evaluated by measuring Cl- excretion in dog at 5 mg/kg after […] ( 0-6 hr); assay type: ADME, organism-based, Canis lupus familiaris, Urine; design: dose 5 mg/kg, route intraperitoneal; settings: in vivo
[4] = test system: Canis familiaris; experiment: Oral diuretic activity was evaluated by measuring Cl- excretion in dog at 10 mg/kg after […] ( 0-6 hr); assay type: ADME, organism-based, Canis lupus familiaris, Urine; design: dose 10 mg/kg, route intraperitoneal; settings: in vivo
[5] = Compound administered orally at a dose of 5 mg/kg was evaluated for salidiuretic activity measured as sodium ion excretion in Rat; assay type: organism-based; design: dose 5 mg/kg; settings: Urine
Method in brief: (§3)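 Female Charles-River rats (150–170 g), overnight on sugar diet with water ad libitum. Compound dissolved in DMF, diluted with water containing Tween 80 (final 4% DMF), given po in 5.0 mL; concurrent vehicle placebo. Three rats per metabolism cage; 0–5 h urine analysed for Na+, K+, Cl-. Values: mequiv × 100 per cage, geometric means of three cages per dose; scored 0–6 by Na+.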

[6] = test system: Canis familiaris; experiment: Oral diuretic activity was evaluated by measuring K+ excretion in dog at 1 mg/kg after ip administration ( 0-6 hr); assay type: ADME, organism-based, Canis lupus familiaris, Urine; design: dose 1 mg/kg, route intraperitoneal; settings: in vivo
Method in brief: (§4)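 Spontaneous urine was pooled with bladder urine collected by catheterization at 6 h. Volume was measured and Na+, K+ and Cl− were determined by standard methods. Values are geometric means.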

[7] = test system: Rattus norvegicus; experiment: Oral diuretic activity was evaluated by measuring K+ excretion in Rat at 81 mg/kg […] ( 0-5 hr); assay type: ADME, organism-based, Urine; design: dose 81 mg/kg
Method in brief: (§5)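 Female Charles-River rats (150–170 g) were kept overnight on a sugar diet with water ad libitum. Test substance was dissolved in DMF and diluted with water containing Tween 80 to a final 4% DMF vehicle, then given po in 5.0 mL. Rats were housed three per metabolism cage, and 0–5 h urine was assayed for Na⁺, K⁺ and Cl⁻ alongside concurrent placebo groups. Values are mequiv × 100 per cage, geometric means of three cages per dose.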

[8] = test system: Canis familiaris; experiment: Oral diuretic activity was evaluated by measuring Cl- excretion in dog at 20 mg/kg after […] ( 0-6 hr); assay type: ADME, organism-based, Canis lupus familiaris, Urine; design: dose 20 mg/kg, route intraperitoneal; settings: in vivo
[9] = test system: Rattus norvegicus; experiment: Oral diuretic activity was evaluated by measuring Cl- excretion in Rat at 27 mg/kg after […] ( 0-5 hr); assay type: ADME, organism-based, Urine; design: dose 27 mg/kg, route intraperitoneal; settings: in vivo
[10] = test system: Rattus norvegicus; experiment: Oral diuretic activity was evaluated by measuring Na+ excretion in Rat at 9 mg/kg […] ( 0-5 hr); assay type: ADME, organism-based, Urine; design: dose 9 mg/kg; settings: in vivo, ip
Method in brief: (§6)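 Female Charles-River rats (150–170 g) were kept overnight on a sugar diet with water ad libitum. Compound was dissolved in DMF, then diluted with water containing Tween 80 (3 drops/100 mL) to a final 4% DMF, and given po in 5.0 mL. Rats were housed three per metabolism cage. Urine from 0–5 h was analysed for Na+, K+ and Cl−, with concurrent placebo controls. Values are mequiv × 100 per cage, geometric mean of three cages per dose.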

[11] = test system: Canis familiaris; experiment: Oral diuretic activity was evaluated by measuring K+ excretion in dog at 10 mg/kg after ip administration ( 0-6 hr); assay type: ADME, organism-based, Canis lupus familiaris, Urine; design: dose 10 mg/kg, route intraperitoneal; settings: in vivo; method in brief: as §4
[12] = test system: Rattus norvegicus; experiment: Oral diuretic activity was evaluated by measuring Na+ excretion in Rat at 27 mg/kg after […] ( 0-5 hr); assay type: ADME, organism-based, Urine; design: dose 27 mg/kg; method in brief: as §6
[13] = Evaluated for salidiuretic activity measured as sodium ion excretion in Rat, administered orally at a dose of 16.5 mg/kg; assay type: organism-based; design: dose 16.5 mg/kg; settings: Urine; method in brief: as §3
[14] = test system: Rattus norvegicus; experiment: Oral diuretic activity was evaluated by measuring Na+ excretion in Rat at 3 mg/kg […] ( 0-5 hr); assay type: ADME, organism-based, Urine; design: dose 3 mg/kg; settings: in vivo, ip; method in brief: as §6
[15] = test system: Canis familiaris; experiment: Oral diuretic activity was evaluated by measuring Na+ excretion in dog at 1 mg/kg after ip administration ( 0-6 hr); assay type: ADME, organism-based, Canis lupus familiaris, Urine; design: dose 1 mg/kg, route intraperitoneal; settings: in vivo; method in brief: as §4
[16] = test system: Rattus norvegicus; experiment: Oral diuretic activity was evaluated by measuring K+ excretion in Rat at 27 mg/kg after […] ( 0-5 hr); assay type: ADME, organism-based, Urine; design: dose 27 mg/kg; settings: in vivo; method in brief: as §5
[17] = test system: Rattus norvegicus; experiment: Evaluated for salidiuretic activity measured as sodium ion excretion in Rat, administered orally at a dose of 50 mg/kg; assay type: functional, Urine; design: unit not given beside the values; settings: route oral; method in brief: as §3
[18] = test system: Canis familiaris; experiment: Compound administered intravenously at a dose of 5 mg/kg was evaluated for salidiuretic activity measured as sodium ion excretion in Dog; Value ranges from 800-899; assay type: ADME, organism-based, Canis lupus familiaris, Urine; design: dose 5 mg/kg, route intravenous; unit not given beside the values; settings: in vivo, iv; method in brief: as §1
[19] = test system: Canis familiaris; experiment: Oral diuretic activity was evaluated by measuring K+ excretion in dog at 5 mg/kg after ip administration ( 0-6 hr); assay type: ADME, organism-based, Canis lupus familiaris, Urine; design: dose 5 mg/kg, route intraperitoneal; settings: in vivo; method in brief: as §4
[20] = test system: Rattus norvegicus; experiment: Oral diuretic activity was evaluated by measuring K+ excretion in Rat at 9 mg/kg […] ( 0-5 hr); assay type: ADME, organism-based, Urine; design: dose 9 mg/kg; method in brief: as §5
[21] = test system: Rattus norvegicus; experiment: Maximum fall in mean arterial blood pressure was measured in SH rats when compound was administered at 20 mg/kg perorally; assay type: functional; settings: route oral
[22] = test system: Canis familiaris; experiment: Oral diuretic activity was evaluated by measuring Na+ excretion in dog at 20 mg/kg after […] ( 0-6 hr); assay type: ADME, organism-based, Canis lupus familiaris, Urine; design: dose 20 mg/kg; settings: in vivo; method in brief: as §2
[23] = test system: Rattus norvegicus; experiment: Oral diuretic activity was evaluated by measuring K+ excretion in Rat at 3 mg/kg after […] ( 0-5 hr); assay type: ADME, organism-based, Urine; design: dose 3 mg/kg; method in brief: as §5
[24] = test system: Rattus norvegicus; experiment: Compound administered orally at a dose of 81 mg/kg was evaluated for salidiuretic activity measured as sodium ion excretion in Rat; assay type: ADME, organism-based, Urine; design: dose 81 mg/kg, route oral; unit not given beside the values; settings: in vivo, po; method in brief: as §3
[25] = test system: Rattus norvegicus; experiment: Oral diuretic activity was evaluated by measuring Cl- excretion in Rat at 9 mg/kg […] ( 0-5 hr); assay type: ADME, organism-based, Urine; design: dose 9 mg/kg; settings: in vivo; method in brief: as §5
[26] = test system: Rattus norvegicus; experiment: Oral diuretic activity was evaluated by measuring Na+ excretion in Rat at 81 mg/kg […] ( 0-5 hr); assay type: ADME, organism-based, Urine; design: dose 81 mg/kg; method in brief: as §6
[27] = test system: Canis familiaris; experiment: Oral diuretic activity was evaluated by measuring K+ excretion in dog at 20 mg/kg after ip administration ( 0-6 hr); assay type: ADME, organism-based, Canis lupus familiaris, Urine; design: dose 20 mg/kg, route intraperitoneal; settings: in vivo; method in brief: as §4
[28] = test system: Rattus norvegicus; experiment: Oral diuretic activity was evaluated by measuring Cl- excretion in Rat at 3 mg/kg after […] ( 0-5 hr); assay type: ADME, organism-based, Urine; design: dose 3 mg/kg, route intraperitoneal; settings: in vivo
[29] = test system: Canis familiaris; experiment: Oral diuretic activity was evaluated by measuring Cl- excretion in dog at 1 mg/kg after […] ( 0-6 hr); assay type: ADME, organism-based, Canis lupus familiaris, Urine; design: dose 1 mg/kg, route intraperitoneal; settings: in vivo
[30] = test system: Canis familiaris; experiment: Oral diuretic activity was evaluated by measuring Na+ excretion in dog at 5 mg/kg after ip administration ( 0-6 hr); assay type: ADME, organism-based, Canis lupus familiaris, Urine; design: dose 5 mg/kg, route intraperitoneal; settings: in vivo
Method in brief: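 Urine collected over 0–6 h: spontaneous voids were pooled with bladder urine taken by catheterization at 6 h. Urine volume was measured, and aliquots were analysed for Na+, K+ and Cl− by standard methods. Electrolyte excretion is reported as geometric means.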

[31] = test system: Rattus norvegicus; experiment: Oral diuretic activity was evaluated by measuring Cl- excretion in Rat at 81 mg/kg after […] ( 0-5 hr); assay type: ADME, organism-based, Urine; design: dose 81 mg/kg, route intraperitoneal; settings: in vivo

Diuretic activity [1]: 800
Compound: CC(C)(C)c1cc(CN)c(O)c(C(=O)O)c1.Cl

Diuretic activity [2]: 20.64
Diuretic activity [3]: 19.63
Diuretic activity [4]: 27.27
Diuretic activity [6]: 2.25
Diuretic activity [7]: 0.6
Diuretic activity [8]: 50.25
Diuretic activity [9]: 2.36
Diuretic activity [10]: 0.94
Diuretic activity [11]: 5
Diuretic activity [12]: 1.89
Diuretic activity [14]: 0.41
Diuretic activity [15]: 5.25
Diuretic activity [16]: 0.45
Diuretic activity [18]: 800
Diuretic activity [19]: 4.5
Diuretic activity [20]: 0.32
Diuretic activity [22]: 37.25
Diuretic activity [23]: 0.25
Diuretic activity [24]: 2.9
Diuretic activity [25]: 1.19
Diuretic activity [26]: 2.77
Diuretic activity [27]: 8.25
Diuretic activity [28]: 0.46
Diuretic activity [29]: 6.5
Diuretic activity [30]: 14.75
Diuretic activity [31]: 3.47
Compound: Cl.NCc1c(O)c(Cl)cc(Cl)c1Cl
Diuretic activity [5]: 0.5
Diuretic activity [13]: 1.4
Diuretic activity [17]: 2.4
MAP [21]: 18 mmHg

— ChEMBL document CHEMBL1121573, “2-(Aminomethyl)phenols, a new class of saluretic agents. 1. Effects of nuclear substitution” (J Med Chem, 1980)
